Test results published in ChEMBL document CHEMBL1152462, “Betulinic acid derivatives that target gp120 and inhibit multiple genetic subtypes of human immunodeficiency virus type 1” (Antimicrob Agents Chemother, 2008).
Active and inactive are the calls of the source. No cut-off for these calls is given here.

Assays:
[1] = biological target: Envelope glycoprotein gp160 (Human immunodeficiency virus type 1 group M subtype B (isolate YU-2)(HIV-1)) (UniProt P35961); test: Inhibition of HIV1 (isolate YU2) envelope glycoprotein 120-mediated membrane fusion between virus-transfected african green monkey COS cells and human TZM-bl cells by luciferase-based cell-cell fusion assay in presence of IC9564; settings: Human immunodeficiency virus type 1 (isolate YU2)
Chain of Envelope glycoprotein gp160 (Human immunodeficiency virus type 1 group M subtype B (isolate YU-2)(HIV-1)) (P35961 whole entry, the tested form may be a part): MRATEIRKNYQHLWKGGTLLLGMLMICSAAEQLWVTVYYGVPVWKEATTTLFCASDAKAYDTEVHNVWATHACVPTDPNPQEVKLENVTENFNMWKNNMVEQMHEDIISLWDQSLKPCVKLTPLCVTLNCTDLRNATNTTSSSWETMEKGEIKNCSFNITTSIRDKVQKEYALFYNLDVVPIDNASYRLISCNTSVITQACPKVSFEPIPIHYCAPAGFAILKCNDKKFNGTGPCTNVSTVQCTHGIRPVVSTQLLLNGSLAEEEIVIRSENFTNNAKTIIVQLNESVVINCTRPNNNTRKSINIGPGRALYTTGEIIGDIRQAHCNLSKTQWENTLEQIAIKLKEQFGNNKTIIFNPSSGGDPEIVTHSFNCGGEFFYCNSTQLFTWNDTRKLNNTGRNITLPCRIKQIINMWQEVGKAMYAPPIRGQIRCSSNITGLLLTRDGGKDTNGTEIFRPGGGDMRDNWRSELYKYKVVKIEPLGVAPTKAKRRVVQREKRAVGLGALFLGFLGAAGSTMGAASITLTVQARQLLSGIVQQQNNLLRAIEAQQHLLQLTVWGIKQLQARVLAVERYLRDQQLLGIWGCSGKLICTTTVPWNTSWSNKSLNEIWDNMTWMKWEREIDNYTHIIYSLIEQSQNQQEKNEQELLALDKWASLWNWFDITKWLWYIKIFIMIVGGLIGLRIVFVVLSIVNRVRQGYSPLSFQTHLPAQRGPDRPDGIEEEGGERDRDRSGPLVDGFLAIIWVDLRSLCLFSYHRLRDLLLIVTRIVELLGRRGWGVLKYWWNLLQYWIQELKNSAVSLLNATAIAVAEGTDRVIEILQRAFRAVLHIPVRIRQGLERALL

[2] = system: Human immunodeficiency virus 1; test: Antiviral activity against HIV1 5768.4 infected in human TZM-b1 cells assessed as inhibition of viral infection after 2 days postinfection by luciferase reporter gene assay; assay type: functional, organism-based; settings: Human immunodeficiency virus 1, 5768.4, TZM-b1, 48 h
How it was run: (§1)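 Single-round infection of TZM-bl cells with 200 TCID50 of virus in the presence of varying compound concentrations, top concentration 15 µM. After 2 days, medium was removed and Bright-Glo reagent added to read luminescence. IC50 is the concentration giving 50% reduction in luciferase RLU relative to virus-control wells.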

[3] = system: Human immunodeficiency virus 1; test: Antiviral activity against HIV1 Q23.71 infected in human TZM-b1 cells assessed as inhibition of viral infection after 2 days postinfection by luciferase reporter gene assay; assay type: functional, organism-based; settings: Human immunodeficiency virus 1, Q23.71, TZM-b1, 48 h; how it was run: as §1
[4] = system: Human immunodeficiency virus 1; test: Antiviral activity against HIV1 ZM197M.PB7 infected in human TZM-b1 cells assessed as inhibition of viral infection after 2 days postinfection by luciferase reporter gene assay; assay type: functional, organism-based; settings: Human immunodeficiency virus 1, ZM197M.PB7, TZM-b1, 48 h; how it was run: as §1
[5] = system: Human immunodeficiency virus 1; test: Antiviral activity against HIV1 RHPA4259.7 infected in human TZM-b1 cells assessed as inhibition of viral infection after 2 days postinfection by luciferase reporter gene assay; assay type: functional, organism-based; settings: Human immunodeficiency virus 1, RHPA4259.7, TZM-b1, 48 h; how it was run: as §1
[6] = Cytotoxicity against human TZM-bl cells at 15 uM after 2 days by trypan blue exclusion assay; assay type: cell-based; settings: 48 h
[7] = system: Human immunodeficiency virus 1; test: Antiviral activity against HIV1 NL4-3 infected in human TZM-b1 cells assessed as inhibition of viral infection after 2 days postinfection by luciferase reporter gene assay; assay type: functional, organism-based; settings: Human immunodeficiency virus 1, NL4-3, TZM-b1, 48 h; how it was run: as §1
[8] = system: Human immunodeficiency virus 1; test: Antiviral activity against HIV1 ZM109F.PB4 infected in human TZM-b1 cells assessed as inhibition of viral infection after 2 days postinfection by luciferase reporter gene assay; assay type: functional, organism-based; settings: Human immunodeficiency virus 1, ZM109F.PB4, TZM-b1, 48 h; how it was run: as §1
[9] = system: Human immunodeficiency virus 1; test: Inhibition of V3-speciifc monoclonal antibody 447-52 binding to HIV1 Ba-L gp120 by ELISA-based competitive binding assay
[10] = system: Human immunodeficiency virus 1; test: Antiviral activity against HIV1 Du123.6 infected in human TZM-b1 cells assessed as inhibition of viral infection after 2 days postinfection by luciferase reporter gene assay; assay type: functional, organism-based; settings: Human immunodeficiency virus 1, Du123.6, TZM-b1, 48 h; how it was run: as §1
[11] = system: Human immunodeficiency virus 1; test: Antiviral activity against HIV1 Q168.a2 infected in human TZM-b1 cells assessed as inhibition of viral infection after 2 days postinfection by luciferase reporter gene assay; assay type: functional, organism-based; settings: Human immunodeficiency virus 1, Q168.a2, TZM-b1, 48 h; how it was run: as §1
[12] = system: Human immunodeficiency virus 1; test: Antiviral activity against HIV1 TRO.11 infected in human TZM-b1 cells assessed as inhibition of viral infection after 2 days postinfection by luciferase reporter gene assay; assay type: functional, organism-based; settings: Human immunodeficiency virus 1, TRO.11, TZM-b1, 48 h; how it was run: as §1
HOS [13] = test: Inhibition of HIV1 Ba-L gp120/CD4 complex binding to CCR5 expressing HOS cells at 5 µg/ml after 1 hr by competitive binding assay; settings: Human immunodeficiency virus 1
[14] = system: Human immunodeficiency virus 1; test: Antiviral activity against HIV1 CAP244.2.00.D3 infected in human TZM-b1 cells assessed as inhibition of viral infection after 2 days postinfection by luciferase reporter gene assay; assay type: functional, organism-based; settings: Human immunodeficiency virus 1, CAP244.2.00.D3, TZM-b1, 48 h; how it was run: as §1
[15] = Cytotoxicity against human TZM-bl cells after 2 days by trypan blue exclusion assay; assay type: cell-based; settings: 48 h
[16] = system: Human immunodeficiency virus 1; test: Antiviral activity against HIV1 HXB2 infected in human TZM-b1 cells assessed as inhibition of viral infection after 2 days postinfection by luciferase reporter gene assay; assay type: functional, organism-based; settings: Human immunodeficiency virus 1, HXB2, TZM-b1, 48 h; how it was run: as §1
[17] = system: Human immunodeficiency virus 1; test: Antiviral activity against HIV1 Q769.d22 infected in human TZM-b1 cells assessed as inhibition of viral infection after 2 days postinfection by luciferase reporter gene assay; assay type: functional, organism-based; settings: Human immunodeficiency virus 1, Q769.d22, TZM-b1, 48 h; how it was run: as §1
[18] = system: Human immunodeficiency virus 1; test: Inhibition of V3-speciifc monoclonal antibody […] binding to HIV1 Ba-L gp120 by ELISA-based competitive binding assay
[19] = system: Human immunodeficiency virus 1; test: Antiviral activity against HIV1 ZM55F.PB28a infected in human TZM-b1 cells assessed as inhibition of viral infection after 2 days postinfection by luciferase reporter gene assay; assay type: functional, organism-based; settings: Human immunodeficiency virus 1, ZM55F.PB28a, TZM-b1, 48 h; how it was run: as §1
[20] = system: Human immunodeficiency virus 1; test: Antiviral activity against HIV1 ZM214M.PL15 infected in human TZM-b1 cells assessed as inhibition of viral infection after 2 days postinfection by luciferase reporter gene assay; assay type: functional, organism-based; settings: Human immunodeficiency virus 1, ZM214M.PL15, TZM-b1, 48 h; how it was run: as §1
[21] = system: Human immunodeficiency virus 1; test: Antiviral activity against HIV1 6535.3 infected in human TZM-b1 cells assessed as inhibition of viral infection after 2 days postinfection by luciferase reporter gene assay; assay type: functional, organism-based; settings: Human immunodeficiency virus 1, 6535.3, TZM-b1, 48 h; how it was run: as §1
[22] = system: Human immunodeficiency virus 1; test: Antiviral activity against HIV1 Du422.1 infected in human TZM-b1 cells assessed as inhibition of viral infection after 2 days postinfection by luciferase reporter gene assay; assay type: functional, organism-based; settings: Human immunodeficiency virus 1, Du422.1, TZM-b1, 48 h; how it was run: as §1
[23] = system: Human immunodeficiency virus 1; test: Antiviral activity against HIV1 WITO4160.33 infected in human TZM-b1 cells assessed as inhibition of viral infection after 2 days postinfection by luciferase reporter gene assay; assay type: functional, organism-based; settings: Human immunodeficiency virus 1, WITO4160.33, TZM-b1, 48 h; how it was run: as §1
HOS [24] = test: Inhibition of HIV1 3B gp120/CD4 complex binding to CCR5 expressing HOS cells at […] after 1 hr by competitive binding assay; assay type: cell-based; settings: Human immunodeficiency virus 1
How it was run: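 HOS.CCR5 cells were plated on poly-D-lysine and held overnight at 37°C. Soluble CD4 (4.5 nM) was premixed 1:1 with gp120 (Ba-L or IIIB) for 15 min at room temperature. The complex was added to cells with compound at 5 µg/ml for 1 h at 37°C. Bound gp120 was detected with FITC anti-gp120 (1 h), washed three times in PBS, and read by fluorescence at 490/520 nm.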

[25] = system: Human immunodeficiency virus 1; test: Antiviral activity against HIV1 SS1196.1 infected in human TZM-b1 cells assessed as inhibition of viral infection after 2 days postinfection by luciferase reporter gene assay; assay type: functional, organism-based; settings: Human immunodeficiency virus 1, SS1196.1, TZM-b1, 48 h; how it was run: as §1
[26] = system: Human immunodeficiency virus 1; test: Antiviral activity against HIV1 CAP.2.00.G3 infected in human TZM-b1 cells assessed as inhibition of viral infection after 2 days postinfection by luciferase reporter gene assay; assay type: functional, organism-based; settings: Human immunodeficiency virus 1, CAP.2.00.G3, TZM-b1, 48 h; how it was run: as §1
[27] = system: Human immunodeficiency virus 1; test: Inhibition of V3-speciifc monoclonal antibody 39F binding to HIV1 3B gp120 by ELISA-based competitive binding assay
[28] = system: Human immunodeficiency virus 1; test: Antiviral activity against HIV1 Q259.d2.17 infected in human TZM-b1 cells assessed as inhibition of viral infection after 2 days postinfection by luciferase reporter gene assay; assay type: functional, organism-based; settings: Human immunodeficiency virus 1, Q259.d2.17, TZM-b1, 48 h; how it was run: as §1
[29] = Ratio of inhibition of HIV1 […] envelope glycoprotein 120-mediated membrane fusion to inhibition of HIV1 (isolate YU2) envelope glycoprotein 120-mediated membrane fusion
[30] = system: Human immunodeficiency virus 1; test: Inhibition of V3-speciifc monoclonal antibody 447-52D binding to HIV1 3B gp120 by ELISA-based competitive binding assay
[31] = system: Human immunodeficiency virus 1; test: Antiviral activity against HIV1 Q461.e2 infected in human TZM-b1 cells assessed as inhibition of viral infection after 2 days postinfection by luciferase reporter gene assay; assay type: functional, organism-based; settings: Human immunodeficiency virus 1, Q461.e2, TZM-b1, 48 h; how it was run: as §1
[32] = system: Human immunodeficiency virus 1; test: Antiviral activity against HIV1 QH0515.1 infected in human TZM-b1 cells assessed as inhibition of viral infection after 2 days postinfection by luciferase reporter gene assay; assay type: functional, organism-based; settings: Human immunodeficiency virus 1, QH0515.1, TZM-b1, 48 h; how it was run: as §1
[33] = system: Human immunodeficiency virus 1; test: Antiviral activity against HIV1 REJO4541.67 infected in human TZM-b1 cells assessed as inhibition of viral infection after 2 days postinfection by luciferase reporter gene assay; assay type: functional, organism-based; settings: Human immunodeficiency virus 1, REJO4541.67, TZM-b1, 48 h; how it was run: as §1
[34] = system: Human immunodeficiency virus 1; test: Antiviral activity against HIV1 Q842.d12 infected in human TZM-b1 cells assessed as inhibition of viral infection after 2 days postinfection by luciferase reporter gene assay; assay type: functional, organism-based; settings: Human immunodeficiency virus 1, Q842.d12, TZM-b1, 48 h; how it was run: as §1
[35] = system: Human immunodeficiency virus 1; test: Antiviral activity against HIV1 Du151.2 infected in human TZM-b1 cells assessed as inhibition of viral infection after 2 days postinfection by luciferase reporter gene assay; assay type: functional, organism-based; settings: Human immunodeficiency virus 1, Du151.2, TZM-b1, 48 h; how it was run: as §1

Cc1ccc(-c2ccc3c(c2)C=C(C(=O)Nc2ccc(C[N+](C)(C)C4CCOCC4)cc2)CCC3)cc1
Activity [1]: 0.053 ng/mL

C=C(C)[C@@H]1CC[C@]2(C(=O)NCCCCCCCC(=O)N[C@@H](CC(C)C)[C@H](O)CC(=O)O)CC[C@]3(C)[C@H](CC[C@@H]4[C@@]5(C)CC[C@H](O)C(C)(C)[C@@H]5CC[C@]43C)[C@@H]12
IC50 [2]: 670 nM | IC50 [3]: 1610 nM | IC50 [4]: 90 nM | IC50 [5]: 820 nM | Activity [6]: Non-toxic | IC50 [7]: 100 nM | IC50 [8]: 810 nM | inhibition [9]: Active | IC50 [10]: 90 nM | IC50 [11]: 620 nM | IC50 [12]: 750 nM | inhibition (HOS [13]): Active | IC50 [14]: 1210 nM | IC50 [15]: > 50000 nM | IC50 [16]: 80 nM | IC50 [17]: 4070 nM | inhibition [18]: inactive | IC50 [19]: 750 nM | IC50 [20]: 70 nM | IC50 [21]: 7300 nM | IC50 [22]: 650 nM | IC50 [23]: 390 nM | inhibition (HOS [24]): Active | IC50 [25]: 210 nM | IC50 [26]: 80 nM | inhibition [27]: Dose-dependent effect | IC50 [28]: 250 nM | Ratio [29]: 30 | inhibition [30]: Dose-dependent effect | IC50 [31]: 310 nM | IC50 [32]: 1260 nM | IC50 [33]: 1070 nM | IC50 [34]: 810 nM | IC50 [35]: 810 nM
